Experimental data from ChEMBL document CHEMBL2380211, “Conformational restriction in a series of GPR119 agonists: differences in pharmacology between mouse and human” (Bioorg Med Chem Lett, 2013).
Values after ≈ are worked out from the molar mass of the structure shown.

Assays:
[1] = Plasma clearance in rat at 2 mg/kg, iv and 5 mg/kg, po; format: ADME, organism-based
Procedure, shortened: (§1)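 Rats dosed at 2 mg/kg IV in 5% DMSO:95% hydroxypropyl beta cyclodextrin, and at 5 mg/kg orally as a 0.1% pluronic F127 suspension, both at 5 mL/kg.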

[2] = Half life in rat at 5 mg/kg, po; format: ADME, organism-based; design: dose 5 mg/kg, route oral; settings: in vivo; procedure, shortened: as §1
[3] = Apparent permeability from apical to basolateral side in MDCK cells at 10 uM; format: ADME, cell-based, Canis lupus familiaris; settings: dog
Procedure, shortened: (§2)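 Compound incubated at 10 µM with cultured MDCK epithelial cells. Apparent permeability measured in both directions, A-B and B-A.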

[4] = Half life in rat at 2 mg/kg, iv; format: ADME, organism-based; design: dose 2 mg/kg, route intravenous; settings: in vivo; procedure, shortened: as §1
[5] = Oral bioavailability in rat at 5 mg/kg; format: ADME, organism-based; settings: in vivo; procedure, shortened: as §1
[6] = 1-octanol-aqueous phosphate buffer distribution coefficient, log D of the compound at pH 7.4 after 30 mins by shake-flask method; format: physicochemical
Procedure, shortened: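 Partition of compound between 1-octanol and aqueous phosphate buffer, pH 7.4.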

[7] = Volume of distribution at steady state in rat at 2 mg/kg, iv and 5 mg/kg, po; format: ADME, organism-based; settings: in vivo, read-out: Vdss; procedure, shortened: as §1
[8] = Apparent permeability from basolateral to apical side in MDCK cells at 10 uM; format: ADME, cell-based, Canis lupus familiaris; settings: dog; procedure, shortened: as §2
[9] = AUC in rat at 2 mg/kg, iv and 5 mg/kg, po; format: ADME, organism-based; settings: plasma; procedure, shortened: as §1
[10] = Intrinsic clearance in rat hepatocytes measured per 10^6 cells; format: ADME, cell-based, Hepatocyte; settings: read-out: CLH
Mus musculus = test: Antidiabetic activity in C57BL6/JAX mouse assessed as reduction in blood glucose AUC at 50 mg/kg administered 30 mins prior to glucose challenge measured up to 90 mins by OGTT relative to control; format: functional; design: scale not given: the % may be the effect or the level left
Procedure, shortened: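 C57BL6/JAX mice given compound at 50 mg/kg, 30 min before a 2 g/kg oral glucose load. Blood glucose followed to 90 min. Value is the % reduction in blood glucose AUC.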

[11] = biological target: T1, Glucose-dependent insulinotropic receptor (Mus musculus, UniProt Q7TQP3); test: Displacement of [3H]-N-(2-fluoro-4-methylsulfonyl-phenyl)-6-[4-(3-isopropyl-1,2,4-oxadiazol-5-yl)-1-piperidyl]-5-nitro-pyrimidin-4-amine from mouse GPR119 overexpressed in baculovirus infected Sf21 cell membranes after 120 mins by scintillation counting analysis
T1 sequence (Q7TQP3 whole entry): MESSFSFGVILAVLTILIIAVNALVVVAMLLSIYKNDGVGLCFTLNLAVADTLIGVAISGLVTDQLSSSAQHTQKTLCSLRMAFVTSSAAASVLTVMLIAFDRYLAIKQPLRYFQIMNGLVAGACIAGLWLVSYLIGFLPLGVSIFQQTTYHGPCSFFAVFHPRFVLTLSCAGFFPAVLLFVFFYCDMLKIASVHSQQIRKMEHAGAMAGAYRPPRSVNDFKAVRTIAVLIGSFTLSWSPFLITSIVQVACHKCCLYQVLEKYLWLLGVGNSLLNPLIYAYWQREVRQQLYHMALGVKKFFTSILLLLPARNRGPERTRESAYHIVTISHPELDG

[12] = biological target: T2, Glucose-dependent insulinotropic receptor (Homo sapiens, UniProt Q8TDV5); test: Agonist activity at human GPR119 overexpressed in HEK293S cells assessed as change in cAMP level after 45 mins by HTRF assay; format: functional, cell-based
T2 sequence (Q8TDV5 whole entry): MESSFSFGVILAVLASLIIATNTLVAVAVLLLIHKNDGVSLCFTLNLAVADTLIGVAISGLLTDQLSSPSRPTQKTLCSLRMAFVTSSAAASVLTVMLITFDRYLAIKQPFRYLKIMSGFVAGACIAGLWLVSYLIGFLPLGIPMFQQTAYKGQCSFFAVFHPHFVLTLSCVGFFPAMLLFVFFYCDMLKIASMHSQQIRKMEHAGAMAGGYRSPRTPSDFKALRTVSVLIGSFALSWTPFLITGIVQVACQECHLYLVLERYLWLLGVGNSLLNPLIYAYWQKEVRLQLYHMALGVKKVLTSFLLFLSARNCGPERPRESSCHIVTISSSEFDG

[13] = biological target: T2, Glucose-dependent insulinotropic receptor; test: Displacement of [3H]-N-(2-fluoro-4-methylsulfonyl-phenyl)-6-[4-(3-isopropyl-1,2,4-oxadiazol-5-yl)-1-piperidyl]-5-nitro-pyrimidin-4-amine from human GPR119 overexpressed in baculovirus infected Sf21 cell membranes after 120 mins by scintillation counting analysis
[14] = biological target: T1, Glucose-dependent insulinotropic receptor; test: Agonist activity at mouse GPR119 overexpressed in HEK293S cells assessed as change in cAMP level after 45 mins by HTRF assay; format: functional, cell-based
Cytochrome P450 3A4 = Cytochrome P450 3A4 (Homo sapiens, UniProt P08684); test: Inhibition of CYP3A4 (unknown origin); format: ADME
Cytochrome P450 3A4, sequence (P08684 whole entry): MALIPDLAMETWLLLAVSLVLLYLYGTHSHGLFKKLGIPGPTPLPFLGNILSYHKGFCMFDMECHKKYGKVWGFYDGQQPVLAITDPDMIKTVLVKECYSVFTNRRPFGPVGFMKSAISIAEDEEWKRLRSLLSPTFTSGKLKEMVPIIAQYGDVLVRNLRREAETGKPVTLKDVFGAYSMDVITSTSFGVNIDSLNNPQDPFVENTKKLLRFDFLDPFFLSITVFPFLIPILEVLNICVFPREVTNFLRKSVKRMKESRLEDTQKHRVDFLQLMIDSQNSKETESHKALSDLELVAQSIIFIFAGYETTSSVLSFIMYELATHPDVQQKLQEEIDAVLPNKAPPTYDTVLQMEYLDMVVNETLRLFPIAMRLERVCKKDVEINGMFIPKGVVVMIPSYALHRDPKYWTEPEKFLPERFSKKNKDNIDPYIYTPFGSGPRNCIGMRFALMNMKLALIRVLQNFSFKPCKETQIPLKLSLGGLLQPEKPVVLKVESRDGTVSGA

[15] = Fraction unbound in mouse plasma by equilibrium dialysis method; format: ADME, cell-free
[16] = Aqueous solubility of the compound in phosphate buffer at pH 7.4 at 25 degC after 24 hrs by LC-UV analysis; format: physicochemical
Cytochrome P450 1A2 = biological target: T3, Cytochrome P450 1A2 (Homo sapiens, UniProt P05177); test: Inhibition of CYP1A2 (unknown origin); format: ADME
T3 sequence (P05177 whole entry): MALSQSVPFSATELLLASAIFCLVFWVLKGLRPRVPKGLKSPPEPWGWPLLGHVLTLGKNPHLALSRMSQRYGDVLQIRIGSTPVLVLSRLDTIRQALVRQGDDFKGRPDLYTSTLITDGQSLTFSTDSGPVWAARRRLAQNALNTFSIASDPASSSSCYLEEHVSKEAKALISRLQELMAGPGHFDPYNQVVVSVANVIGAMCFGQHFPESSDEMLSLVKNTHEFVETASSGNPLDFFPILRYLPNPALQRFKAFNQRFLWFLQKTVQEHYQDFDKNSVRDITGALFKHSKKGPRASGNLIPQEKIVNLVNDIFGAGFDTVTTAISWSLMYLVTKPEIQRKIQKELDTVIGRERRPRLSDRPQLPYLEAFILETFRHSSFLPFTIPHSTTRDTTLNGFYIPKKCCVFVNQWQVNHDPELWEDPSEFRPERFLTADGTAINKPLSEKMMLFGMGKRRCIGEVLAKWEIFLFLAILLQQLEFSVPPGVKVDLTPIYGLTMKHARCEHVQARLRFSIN

Cytochrome P450 2D6 = Cytochrome P450 2D6 (Homo sapiens, UniProt P10635); test: Inhibition of CYP2D6 (unknown origin); format: ADME
Cytochrome P450 2D6, sequence (P10635 whole entry): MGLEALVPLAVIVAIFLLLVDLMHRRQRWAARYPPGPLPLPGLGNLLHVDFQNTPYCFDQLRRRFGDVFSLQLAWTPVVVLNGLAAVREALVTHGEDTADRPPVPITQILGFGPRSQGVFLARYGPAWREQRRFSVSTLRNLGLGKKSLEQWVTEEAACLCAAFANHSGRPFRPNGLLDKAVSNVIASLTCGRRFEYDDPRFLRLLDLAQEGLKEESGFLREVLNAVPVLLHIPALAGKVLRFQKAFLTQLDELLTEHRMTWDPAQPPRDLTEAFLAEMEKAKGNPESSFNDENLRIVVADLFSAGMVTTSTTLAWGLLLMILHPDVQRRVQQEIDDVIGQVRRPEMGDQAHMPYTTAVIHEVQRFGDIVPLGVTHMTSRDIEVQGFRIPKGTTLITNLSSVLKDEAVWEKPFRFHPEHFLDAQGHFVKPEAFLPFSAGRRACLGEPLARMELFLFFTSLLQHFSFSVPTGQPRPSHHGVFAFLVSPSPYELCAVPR

Cytochrome P450 2C19 = Cytochrome P450 2C19 (Homo sapiens, UniProt P33261); test: Inhibition of CYP2C19 (unknown origin); format: ADME
Cytochrome P450 2C19, sequence (P33261 whole entry): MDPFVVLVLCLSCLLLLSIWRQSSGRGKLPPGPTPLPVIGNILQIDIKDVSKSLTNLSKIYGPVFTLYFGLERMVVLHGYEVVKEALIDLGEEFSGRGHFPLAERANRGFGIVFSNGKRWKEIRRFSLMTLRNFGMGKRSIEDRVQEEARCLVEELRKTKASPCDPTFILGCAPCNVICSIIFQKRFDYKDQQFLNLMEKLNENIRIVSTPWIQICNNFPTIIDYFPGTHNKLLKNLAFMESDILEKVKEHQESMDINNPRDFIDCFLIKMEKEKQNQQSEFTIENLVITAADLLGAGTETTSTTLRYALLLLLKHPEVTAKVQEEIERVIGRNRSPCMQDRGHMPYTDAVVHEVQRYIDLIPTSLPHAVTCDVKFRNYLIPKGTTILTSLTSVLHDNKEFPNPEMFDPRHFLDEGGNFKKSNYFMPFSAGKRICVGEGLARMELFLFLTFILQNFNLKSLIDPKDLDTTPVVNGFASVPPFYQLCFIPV

Cytochrome P450 2C9 = Cytochrome P450 2C9 (Homo sapiens, UniProt P11712); test: Inhibition of CYP2C9 (unknown origin); format: ADME
Cytochrome P450 2C9, sequence (P11712 whole entry): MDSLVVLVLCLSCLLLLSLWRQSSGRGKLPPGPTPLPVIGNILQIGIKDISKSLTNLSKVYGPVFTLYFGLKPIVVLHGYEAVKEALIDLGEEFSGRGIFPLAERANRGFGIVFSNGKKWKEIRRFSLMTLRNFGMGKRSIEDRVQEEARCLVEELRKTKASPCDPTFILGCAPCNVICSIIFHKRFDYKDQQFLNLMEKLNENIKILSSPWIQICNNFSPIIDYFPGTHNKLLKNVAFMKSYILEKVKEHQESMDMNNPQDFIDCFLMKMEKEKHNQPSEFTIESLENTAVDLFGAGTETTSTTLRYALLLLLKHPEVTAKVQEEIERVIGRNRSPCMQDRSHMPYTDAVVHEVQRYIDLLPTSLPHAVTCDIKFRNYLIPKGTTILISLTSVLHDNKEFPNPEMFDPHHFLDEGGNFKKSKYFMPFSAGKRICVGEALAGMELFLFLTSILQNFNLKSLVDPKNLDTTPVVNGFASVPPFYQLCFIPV

[17] = biological target: Voltage-gated inwardly rectifying potassium channel KCNH2 (Homo sapiens, UniProt Q12809); test: Inhibition of human ERG by IonWorks assay
Voltage-gated inwardly rectifying potassium channel KCNH2, sequence (Q12809 whole entry): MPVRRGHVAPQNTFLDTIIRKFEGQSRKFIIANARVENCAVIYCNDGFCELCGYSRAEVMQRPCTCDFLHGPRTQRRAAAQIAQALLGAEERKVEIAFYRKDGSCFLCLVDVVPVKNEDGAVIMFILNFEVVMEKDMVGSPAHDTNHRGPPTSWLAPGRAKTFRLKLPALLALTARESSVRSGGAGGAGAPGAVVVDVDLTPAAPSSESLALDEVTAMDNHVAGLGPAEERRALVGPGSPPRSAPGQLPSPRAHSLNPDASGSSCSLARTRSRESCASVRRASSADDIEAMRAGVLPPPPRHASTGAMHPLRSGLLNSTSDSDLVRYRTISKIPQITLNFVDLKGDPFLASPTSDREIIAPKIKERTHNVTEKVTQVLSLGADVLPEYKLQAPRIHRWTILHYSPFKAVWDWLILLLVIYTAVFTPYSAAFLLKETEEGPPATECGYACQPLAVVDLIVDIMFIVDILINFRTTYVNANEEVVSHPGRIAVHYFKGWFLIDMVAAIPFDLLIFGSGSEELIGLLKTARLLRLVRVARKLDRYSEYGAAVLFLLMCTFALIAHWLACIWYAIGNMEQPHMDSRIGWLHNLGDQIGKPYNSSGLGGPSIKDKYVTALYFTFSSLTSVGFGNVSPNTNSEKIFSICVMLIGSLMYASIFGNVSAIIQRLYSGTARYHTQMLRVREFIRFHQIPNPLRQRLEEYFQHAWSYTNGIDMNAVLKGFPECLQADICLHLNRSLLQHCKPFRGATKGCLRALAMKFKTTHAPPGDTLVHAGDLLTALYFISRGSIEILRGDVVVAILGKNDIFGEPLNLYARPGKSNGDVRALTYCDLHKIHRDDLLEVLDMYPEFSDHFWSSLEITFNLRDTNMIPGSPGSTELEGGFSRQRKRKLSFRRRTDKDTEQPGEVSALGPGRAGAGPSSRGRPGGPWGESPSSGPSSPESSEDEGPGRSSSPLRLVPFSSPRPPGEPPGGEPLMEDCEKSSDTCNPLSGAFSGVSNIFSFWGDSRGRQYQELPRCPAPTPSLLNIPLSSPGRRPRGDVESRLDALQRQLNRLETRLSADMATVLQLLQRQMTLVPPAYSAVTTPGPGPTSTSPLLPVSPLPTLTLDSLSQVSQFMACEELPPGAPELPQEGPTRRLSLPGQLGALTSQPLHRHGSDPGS

[18] = Fraction unbound in rat plasma by equilibrium dialysis method; format: ADME, cell-free

SMILES: C[C@@H]1CN(C(=O)OCC(F)(F)F)CCN1c1ncc(OCc2ccncc2C#N)cn1
- clearance [1]: 0.84 L/h/kg
- half-life [2]: 2.2 h
- Papp A→B at 10 µM [3]: 190 nm/s
- half-life [4]: 1.4 h
- bioavailability [5]: 27%
- logD at 0.5 h [6]: 3
- Vd [7]: 1.1 L/kg
- Papp B→A at 10 µM [8]: 100 nm/s
- AUC [9]: 3.2 µM·h
- hepatocyte CLint [10]: 27 µL/min/1e6 cells
- Activity (Mus musculus): 10%

SMILES: CC(C)(C)OC(=O)N1CC2CCC(C1)N2c1ncc(OCc2ccc(S(C)(=O)=O)cc2)cn1
- IC50 [11]: 0.072 µM
- EC50 [12]: 0.079 µM
- IC50 [13]: 0.092 µM

SMILES: CC(C)(C)OC(=O)N1C2CCC1CN(c1ncc(OCc3ccc(S(C)(=O)=O)cc3)cn1)C2
- IC50 [11]: 0.005 µM
- EC50 [12]: 0.011 µM
- IC50 [13]: 0.003 µM

SMILES: CC(C)(C)OC(=O)N1C2CCC1CN(c1ncc(OCc3ccncc3C#N)cn1)C2
- IC50 [11]: 0.009 µM
- EC50 [12]: 0.004 µM
- IC50 [13]: 0.001 µM

SMILES: N#Cc1cnccc1COc1cnc(N2CCN(C(=O)OC3CC(F)(F)C3(F)F)CC2)nc1 (configuration not stated)
- IC50 [11]: 0.758 µM
- EC50 [12]: 0.02 µM
- EC50 [14]: 0.252 µM
- IC50 [13]: 0.025 µM
- Activity (Mus musculus): 30%

SMILES: C[C@@H]1CN(C(=O)OC2CC(F)(F)C2(F)F)CCN1c1ncc(OCc2ccncc2C#N)cn1 (some centres not stated)
- IC50 [11]: 0.694 µM
- EC50 [12]: 0.006 µM
- EC50 [14]: 0.084 µM
- IC50 [13]: 0.006 µM

SMILES: N#Cc1cnccc1COc1cnc(N2CC3CCC(C2)N3C(=O)OC2CC(F)(F)C2(F)F)nc1 (configuration not stated)
- IC50 [11]: 0.065 µM
- EC50 [12]: 0.007 µM
- IC50 [13]: 0.009 µM
- Activity (Mus musculus): 3%

SMILES: N#Cc1cnccc1COc1cnc(N2CCN(C(=O)OCC(F)(F)F)CC2)nc1
- IC50 (Cytochrome P450 3A4): > 30 µM
- fraction unbound [15]: 0.094
- clearance [1]: 1.32 L/h/kg
- half-life [2]: 2.1 h
- Papp A→B at 10 µM [3]: 320 nm/s
- half-life [4]: 3.9 h
- bioavailability [5]: 48%
- solubility at 24 h [16]: 3.3 µM (≈ 1.39 µg/mL)
- IC50 (Cytochrome P450 1A2): > 30 µM
- IC50 (Cytochrome P450 2D6): > 30 µM
- IC50 (Cytochrome P450 2C19): > 30 µM
- IC50 [11]: 4.99 µM
- EC50 [12]: 0.047 µM
- IC50 (Cytochrome P450 2C9): > 30 µM
- logD at 0.5 h [6]: 3
- Vd [7]: 5.3 L/kg
- EC50 [14]: 0.698 µM
- IC50 [13]: 0.018 µM
- IC50 [17]: 10 µM
- AUC [9]: 4 µM·h
- hepatocyte CLint [10]: 12 µL/min/1e6 cells
- fraction unbound [18]: 0.051
- Activity (Mus musculus): 21%

SMILES: N#Cc1cnccc1COc1cnc(N2CC3CCC(C2)N3C(=O)OCC(F)(F)F)nc1
- IC50 (Cytochrome P450 3A4): > 30 µM
- fraction unbound [15]: 0.096
- clearance [1]: 0.66 L/h/kg
- half-life [2]: 2.6 h
- Papp A→B at 10 µM [3]: 250 nm/s
- half-life [4]: 1.7 h
- bioavailability [5]: 17%
- solubility at 24 h [16]: 3.8 µM (≈ 1.7 µg/mL)
- IC50 (Cytochrome P450 1A2): > 30 µM
- IC50 (Cytochrome P450 2D6): > 30 µM
- IC50 (Cytochrome P450 2C19): > 30 µM
- IC50 [11]: 0.104 µM
- EC50 [12]: 0.009 µM
- IC50 (Cytochrome P450 2C9): > 30 µM
- logD at 0.5 h [6]: 3
- Vd [7]: 1 L/kg
- EC50 [14]: 0.02 µM
- Papp B→A at 10 µM [8]: 200 nm/s
- IC50 [13]: 0.008 µM
- AUC [9]: 2.1 µM·h
- hepatocyte CLint [10]: 13 µL/min/1e6 cells
- fraction unbound [18]: 0.065
- Activity (Mus musculus): 6%

SMILES: CC(C)c1nc(N2CCN(c3ncc(OCc4ccncc4C#N)cn3)CC2)no1
- IC50 [11]: 2.72 µM
- EC50 [12]: 0.019 µM
- EC50 [14]: 0.242 µM
- IC50 [13]: 0.012 µM

SMILES: CC(C)c1nc(N2C3CCC2CN(c2ncc(OCc4ccncc4C#N)cn2)C3)no1
- IC50 [11]: 0.122 µM
- EC50 [12]: 0.011 µM
- EC50 [14]: 0.045 µM
- IC50 [13]: 0.004 µM
